According to ChEMBL document CHEMBL1155878, “Substituted 6-phenyl-2-naphthols. Potent and selective nonsteroidal inhibitors of 17beta-hydroxysteroid dehydrogenase type 1 (17beta-HSD1): design, synthesis, biological evaluation, and pharmacokinetics” (J Med Chem, 2008):
Calls of active or inactive are those of the source. No cut-off for these calls is given here.

Columns and labels:
[1] = target: T1, 17-beta-hydroxysteroid dehydrogenase type 1 (Homo sapiens) (UniProt P14061); experiment: Inhibition of human placental 17beta-HSD1 assessed as conversion of [3H]estrone to [3H]17beta-estradiol at 100 nM
T1 sequence (whole entry): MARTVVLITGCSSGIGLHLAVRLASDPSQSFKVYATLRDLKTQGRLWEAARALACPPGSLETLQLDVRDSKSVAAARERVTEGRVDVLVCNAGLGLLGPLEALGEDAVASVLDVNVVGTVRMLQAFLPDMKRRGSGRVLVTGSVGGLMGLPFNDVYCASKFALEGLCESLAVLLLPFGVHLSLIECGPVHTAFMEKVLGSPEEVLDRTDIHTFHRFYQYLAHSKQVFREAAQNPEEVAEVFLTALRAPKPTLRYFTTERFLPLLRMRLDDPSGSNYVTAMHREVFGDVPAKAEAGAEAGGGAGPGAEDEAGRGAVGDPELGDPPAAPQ
In short: (§1)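 Cytosolic enzyme from human placenta, purified by ammonium sulfate precipitation, with NADH 500 µM. Incubated at 37 °C in 50 mM phosphate buffer with 20% glycerol and 1 mM EDTA, 1% DMSO final. Started with [3H]E1 (500 nM final) and stopped with HgCl2 after 10 min. Ether extraction, then HPLC with radioflow detection of E1/E2. Result is % inhibition = 100 − % conversion, from ≥3 independent experiments.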

[2] = target: T1, 17-beta-hydroxysteroid dehydrogenase type 1 (Homo sapiens); experiment: Inhibition of human placental 17beta-HSD1 assessed as conversion of [3H]estrone to [3H]17beta-estradiol at 1 uM; in short: as §1
[3] = Cmax in Wistar rat at 10 mg/kg, po; type: ADME, organism-based; parameters: dose 10 mg/kg, route oral; settings: in vivo
In short: (§2)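 Four adult male Wistar rats per group given 10 mg/kg orally in labrasol/water (1:1), cassette dosing. Rats were jugular-cannulated under ketamine/xylazine and sampled freely moving at 1, 2, 3, 4, 6, 8, 10 and 24 h. Plasma stored at -20 °C and quantified by HPLC-MS/MS (ESI triple quadrupole).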

[4] = Stimulation of human […] cell proliferation at 100 nM after 8 days by MTT assay relative to 17-beta estradiol; type: functional
[5] = AUC (0 to tlast) in Wistar rat at 10 mg/kg, po; type: ADME, organism-based; parameters: dose 10 mg/kg, route oral; settings: plasma; in short: as §2
[6] = Terminal half life in Wistar rat at 10 mg/kg, po; type: ADME, organism-based; parameters: dose 10 mg/kg, route oral; settings: in vivo; in short: as §2
Rattus norvegicus [7] = experiment: Tlast in Wistar rat at 10 mg/kg, po; type: ADME, organism-based; parameters: dose 10 mg/kg, route oral; settings: in vivo; in short: as §2
[8] = Tmax in Wistar rat at 10 mg/kg, po; type: ADME, organism-based; parameters: dose 10 mg/kg, route oral; settings: in vivo; in short: as §2
[9] = target: T2, 17-beta-hydroxysteroid dehydrogenase type 1 (Homo sapiens, UniProt P14061); experiment: Inhibition of human placental 17beta-HSD1 assessed as conversion of [3H]estrone to [3H]17beta-estradiol
T2 sequence (P14061 whole entry): T1 sequence (whole entry)

[10] = AUC (0 to infinity) in Wistar rat at 10 mg/kg, po; type: ADME, organism-based; parameters: dose 10 mg/kg, route oral, time infinity; settings: plasma; in short: as §2
Rattus norvegicus [11] = experiment: Clast in Wistar rat at 10 mg/kg, po; type: ADME, organism-based; parameters: dose 10 mg/kg, route oral; settings: in vivo; in short: as §2
[12] = target: T3, 17-beta-hydroxysteroid dehydrogenase type 2 (Homo sapiens) (UniProt P37059); experiment: Inhibition of human recombinant expressed in Sf9 cells 17beta-HSD2 assessed as conversion of [3H]17beta-estradiol to [3H]estrone at 1 uM
T3 sequence (whole entry): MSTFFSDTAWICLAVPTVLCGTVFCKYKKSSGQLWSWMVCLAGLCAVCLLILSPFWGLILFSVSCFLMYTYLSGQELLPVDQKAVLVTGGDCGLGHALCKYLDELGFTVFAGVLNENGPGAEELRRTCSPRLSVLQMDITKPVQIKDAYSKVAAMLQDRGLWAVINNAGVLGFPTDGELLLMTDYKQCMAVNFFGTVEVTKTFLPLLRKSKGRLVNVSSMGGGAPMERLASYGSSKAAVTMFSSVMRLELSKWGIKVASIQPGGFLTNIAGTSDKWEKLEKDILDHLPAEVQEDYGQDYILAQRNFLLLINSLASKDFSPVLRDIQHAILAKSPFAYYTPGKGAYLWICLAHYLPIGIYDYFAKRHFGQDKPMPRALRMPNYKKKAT
In short: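 Microsomes from Sf9 cells infected with baculovirus. Incubated with 30 nM [3H]E2 and 1 mM NAD+ in 20 mM KH2PO4, pH 7.4, for 30 min at room temperature, with 1% DMSO. Stopped with 10% trichloroacetic acid. E1/E2 radioactivity used for conversion; inhibition = 100 − % conversion, from two independent experiments.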

T47C = experiment: Stimulation of human […] cell proliferation at 0.1 nM after 8 days by MTT assay; type: functional, cell-based
[13] = target: T4, 17-beta-hydroxysteroid dehydrogenase type 2 (Homo sapiens, UniProt P37059); experiment: Inhibition of human placental 17beta-HSD2 assessed as conversion of [3H]17beta-estradiol to [3H]estrone
T4 sequence (P37059 whole entry): T3 sequence (whole entry)
In short: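 Human placental microsomal fraction incubated with NAD+ (1500 µM), test compound and unlabeled plus [3H]E2 (final 500 nM) for 20 min at 37 °C. The reaction was stopped with HgCl2 and extracted with ether. E1 and E2 were separated by HPLC with radioflow detection. Percent conversion was used to derive inhibition. Values are the mean of three determinations; IC50 was measured for selected compounds.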

O=C(Nc1ccccn1)c1c(O)ccc2cc(-c3cccc(O)c3)ccc12
Activity [1]: inactive | Activity [2]: inactive

Oc1cccc(-c2ccc3c(-c4ccccc4)c(O)ccc3c2)c1
Cmax [3]: 860 ng/mL | Activity [4]: 39% | AUC(0-t) [5]: 11700 ng·h/mL | half-life [6]: 6 h | tz (Rattus norvegicus [7]): 24 h | Tmax [8]: 4 h | IC50 [9]: 20 nM | AUC(0-inf) [10]: 12700 ng·h/mL | Cz (Rattus norvegicus [11]): 115 ng/mL

N#Cc1cc(O)cc2ccc(-c3cccc(O)c3)cc12
inhibition [1]: 73% | inhibition [2]: 99%

Oc1cccc(-c2ccc3cc(O)ccc3c2)c1
Cmax [3]: 2230 ng/mL | Activity [4]: 41% | AUC(0-t) [5]: 29700 ng·h/mL | half-life [6]: 4 h | tz (Rattus norvegicus [7]): 24 h | Tmax [8]: 6 h | AUC(0-inf) [10]: 30700 ng·h/mL | Cz (Rattus norvegicus [11]): 159 ng/mL

Cc1ccc(S(=O)(=O)c2c(O)ccc3cc(-c4cccc(O)c4)ccc23)cc1
inhibition [2]: 75%

O=S(=O)(c1ccccc1)c1c(O)ccc2cc(-c3cccc(O)c3)ccc12
inhibition [2]: 33%

O=C(Nc1ncccn1)c1c(O)ccc2cc(-c3cccc(O)c3)ccc12
Activity [1]: inactive | Activity [2]: inactive

CNC(=O)CCc1c(O)ccc2cc(-c3cccc(O)c3)ccc12
inhibition [12]: 36%

C[C@]12CC[C@@H]3c4ccc(O)cc4CC[C@H]3[C@@H]1CC[C@@H]2O
Activity (T47C): Active

Cc1nnc(NC(=O)c2c(O)ccc3cc(-c4cccc(O)c4)ccc23)s1
inhibition [2]: 73%

Oc1cccc(-c2ccc3c(Br)c(O)ccc3c2)c1
IC50 [9]: 40 nM | IC50 [13]: 639 nM

N#Cc1cc(-c2cccc(O)c2)cc2ccc(O)cc12
inhibition [1]: inactive | inhibition [2]: 53%
